Results from PMC9299185 (Pest Management Science, 2021).
Where two headings read alike, the source gives them in different places.

Experiments:
[1] = target: T1, honey bee CYP9Q2 (Apis mellifera, UniProt A0A7M7R6F2); assay: Fluorescence-based BOMFC probe assay with recombinantly expressed CYP9Q2; type: biochemical; settings: for Hill slope CYP9Q2: fungicides
T1 sequence (A0A7M7R6F2 1-532): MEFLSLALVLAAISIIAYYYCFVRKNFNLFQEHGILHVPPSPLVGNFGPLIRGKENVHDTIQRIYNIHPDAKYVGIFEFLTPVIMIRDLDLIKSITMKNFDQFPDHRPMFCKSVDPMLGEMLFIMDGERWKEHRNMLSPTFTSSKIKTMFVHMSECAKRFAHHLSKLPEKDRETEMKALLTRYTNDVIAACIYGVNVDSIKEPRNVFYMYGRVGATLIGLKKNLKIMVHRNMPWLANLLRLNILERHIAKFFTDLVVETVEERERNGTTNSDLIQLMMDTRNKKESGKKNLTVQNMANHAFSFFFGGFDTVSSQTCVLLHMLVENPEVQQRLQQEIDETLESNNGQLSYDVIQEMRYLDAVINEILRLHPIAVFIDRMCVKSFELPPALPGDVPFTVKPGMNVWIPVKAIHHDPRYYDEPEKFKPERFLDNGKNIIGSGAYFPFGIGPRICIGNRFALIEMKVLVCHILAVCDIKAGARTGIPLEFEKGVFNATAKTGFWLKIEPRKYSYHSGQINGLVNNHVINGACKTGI
T1 sequence (A0A8U1CY41 1-694 partner): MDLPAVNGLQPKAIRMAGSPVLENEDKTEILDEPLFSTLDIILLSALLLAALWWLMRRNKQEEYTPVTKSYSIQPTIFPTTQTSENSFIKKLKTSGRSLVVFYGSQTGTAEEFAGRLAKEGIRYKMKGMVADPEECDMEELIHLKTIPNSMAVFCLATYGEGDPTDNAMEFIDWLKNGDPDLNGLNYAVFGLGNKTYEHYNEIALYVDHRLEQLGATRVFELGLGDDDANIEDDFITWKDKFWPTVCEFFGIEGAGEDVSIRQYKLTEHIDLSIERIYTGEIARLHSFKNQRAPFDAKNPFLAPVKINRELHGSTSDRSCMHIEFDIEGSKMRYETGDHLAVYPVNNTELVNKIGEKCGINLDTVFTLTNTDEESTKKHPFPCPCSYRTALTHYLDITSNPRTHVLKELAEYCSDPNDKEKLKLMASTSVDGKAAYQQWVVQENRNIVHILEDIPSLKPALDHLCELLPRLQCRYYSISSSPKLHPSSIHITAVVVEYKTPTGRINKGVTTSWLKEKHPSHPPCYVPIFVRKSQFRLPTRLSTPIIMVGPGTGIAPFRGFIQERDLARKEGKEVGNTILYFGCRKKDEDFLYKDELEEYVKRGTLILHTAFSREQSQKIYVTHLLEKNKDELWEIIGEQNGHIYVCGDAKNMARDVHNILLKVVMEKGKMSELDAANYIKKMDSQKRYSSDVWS

[2] = target: T2, honey bee CYP9Q3 (Apis mellifera, UniProt A0A7M7LMV1); assay: Fluorescence-based BOMFC probe assay with recombinantly expressed CYP9Q3; type: biochemical; settings: for Hill slope CYP9Q3: fungicides
T2 sequence (A0A7M7LMV1 1-517): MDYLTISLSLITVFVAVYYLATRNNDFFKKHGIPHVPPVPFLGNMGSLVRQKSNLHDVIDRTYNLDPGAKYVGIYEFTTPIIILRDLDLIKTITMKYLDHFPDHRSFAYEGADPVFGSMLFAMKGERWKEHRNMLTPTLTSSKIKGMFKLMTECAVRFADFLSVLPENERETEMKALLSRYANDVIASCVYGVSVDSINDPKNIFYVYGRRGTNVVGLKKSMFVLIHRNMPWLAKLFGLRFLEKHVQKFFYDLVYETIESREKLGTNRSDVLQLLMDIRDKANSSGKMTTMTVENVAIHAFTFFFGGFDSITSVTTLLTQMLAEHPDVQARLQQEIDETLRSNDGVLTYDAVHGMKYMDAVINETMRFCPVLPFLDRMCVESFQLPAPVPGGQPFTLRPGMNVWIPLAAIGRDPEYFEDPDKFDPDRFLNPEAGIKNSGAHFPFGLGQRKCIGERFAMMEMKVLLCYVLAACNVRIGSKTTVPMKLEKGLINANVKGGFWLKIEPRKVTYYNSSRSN
T2 sequence (A0A8U1CY41 1-694 partner): T1 sequence (A0A8U1CY41 1-694 partner)

[3] = tested on: Drosophila melanogaster Empty × Hsp70 (reference control strain); assay: Drosophila diet overlay bioassay, control strain; type: in vivo; settings: Empty × Hsp70 adults
Summary of the method: (§1)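 F1 adults came from crossing UAS strains carrying honey bee CYP9Q2 or CYP9Q3, or a control strain lacking the transgene, with a GAL4-Hsp70 driver. Flies were heat-shocked at 37 °C three times for 30 min the day before, then again just before testing. The test compound in acetone was diluted 1:2 in water with 0.1% (w/v) Triton X-100 and spread over artificial diet. Mortality was scored at 48 h. Values came from probit analysis; resistance ratio = transgenic LD50 / control LD50.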

[4] = target: T3, honey bee CYP6AQ1 (Apis mellifera, UniProt F1DPP0); assay: Fluorescence-based BOMFC probe assay with recombinantly expressed CYP6AQ1; type: biochemical; settings: for inhibition of CYP6AQ1-mediated BOMFC metabolism: 100 μM
T3 sequence (F1DPP0 1-514): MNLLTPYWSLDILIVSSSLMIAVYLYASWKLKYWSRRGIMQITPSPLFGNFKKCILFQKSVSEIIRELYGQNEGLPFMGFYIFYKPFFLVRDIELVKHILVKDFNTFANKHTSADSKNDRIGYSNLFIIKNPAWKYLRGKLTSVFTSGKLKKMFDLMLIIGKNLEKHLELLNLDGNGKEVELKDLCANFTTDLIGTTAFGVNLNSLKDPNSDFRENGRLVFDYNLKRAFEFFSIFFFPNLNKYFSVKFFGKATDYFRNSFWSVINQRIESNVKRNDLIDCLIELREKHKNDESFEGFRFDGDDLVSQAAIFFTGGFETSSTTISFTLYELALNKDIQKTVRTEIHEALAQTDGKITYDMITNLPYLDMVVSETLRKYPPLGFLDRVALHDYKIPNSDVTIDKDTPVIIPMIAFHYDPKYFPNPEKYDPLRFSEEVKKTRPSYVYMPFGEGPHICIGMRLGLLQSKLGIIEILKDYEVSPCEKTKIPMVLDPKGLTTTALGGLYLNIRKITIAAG
T3 sequence (A0A8U1CY41 1-694 partner): T1 sequence (A0A8U1CY41 1-694 partner)

[5] = Honey bee acute contact toxicity and synergism study; type: in vivo, Apis mellifera; settings: female, Apis mellifera (honey bee), in vivo, topical, honey bee mortality
Summary of the method: (§2)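 OECD 214 acute contact test, modified for the synergist. Mixed-age workers came from the honey super of three queen-right colonies untreated for at least 6 months. Propiconazole was applied at 10 μg/bee. Controls received acetone or propiconazole alone. Mortality was scored at 48 h. Groups were compared by unpaired t-test (P < 0.01), with SEM shown.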

[6] = tested on: Apis mellifera worker bees; assay: as above; type: in vivo; settings: for effect of propiconazole pretreatment on acute contact toxicity: 10 μg/bee propiconazole 1 h prior to insecticide application
Summary of the method: as §2

[7] = tested on: Apis mellifera worker bees; settings: honey bee, reported value; cited from earlier work
[8] = tested on: transgenic Drosophila melanogaster CYP9Q2 × Hsp70; assay: Drosophila diet overlay bioassay, strain expressing honey bee CYP9Q2; type: in vivo; settings: for LD50 48 h: CYP9Q2 × Hsp70 adults, diet overlay; for RR (resistance ratio): LD50 of CYP9Q2 × Hsp70 divided by LD50 of Empty × Hsp70; for Slope: probit analysis, CYP9Q2 × Hsp70
Summary of the method: as §1

[9] = tested on: transgenic Drosophila melanogaster CYP9Q3 × Hsp70; assay: Drosophila diet overlay bioassay, strain expressing honey bee CYP9Q3; type: in vivo; settings: for LD50 48 h: CYP9Q3 × Hsp70 adults, diet overlay; for RR (resistance ratio): LD50 of CYP9Q3 × Hsp70 divided by LD50 of Empty × Hsp70; for Slope: probit analysis, CYP9Q3 × Hsp70
Summary of the method: as §1

[10] = target: T1, honey bee CYP9Q2; settings: BOMFC probe, ref Haas et al. (2021)[33], cited from earlier work
[11] = target: T2, honey bee CYP9Q3; settings: BOMFC probe, ref Haas et al. (2021)[33], cited from earlier work
[12] = IC50 CYP9Q2, fungicides, BOMFC probe
[13] = IC50 CYP9Q3, fungicides, BOMFC probe
[14] = IC50 CYP9Q2, diamides, BOMFC probe 15 μM
[15] = IC50 CYP9Q3, diamides, BOMFC probe 6.5 μM
[16] = highest concentration tested, 100 μM

SMILES: O=C(Nc1ccccc1-c1ccc(Cl)cc1)c1cccnc1Cl [Boscalid, boscalid]
- IC50 [1, 12]: > 10000 nM
- IC50 [2, 13]: 4130 nM
- Hill slope CYP9Q3 ([2]; BOMFC probe): −1.05

SMILES: CNC(=O)c1cc(Cl)cc(C)c1NC(=O)c1cc(Br)nn1-c1ncccc1Cl [Chlorantraniliprole]
- LD50 48 h [3]: 22.2 ppm
- IC50 [4]: > 100000 nM
- inhibition of CYP6AQ1-mediated BOMFC metabolism [4]: not inhibited
- IC50 [1, 14]: 93400 nM
- mortality at 48 h ([5]; 0.2 μg/bee, topical 0.2 μg/bee CPR alone, 48 h): 3.6%
- mortality at 48 h ([5]; 2 μg/bee, topical 2 μg/bee CPR alone, 48 h, ± SEM, n = 3): 12%
- mortality at 48 h ([5]; topical application of 2 μg/bee and 0.2 μg/bee CPR alone): < 15%
- effect of propiconazole pretreatment on acute contact toxicity [6]: significantly increased
- LD50 [7]: > 4 μg/bee
- LD50 48 h [8]: 96.2 ppm
- RR (resistance ratio) [8]: 4.34
- Slope [8]: 1.74
- IC50 [2, 15]: 17400 nM
- LD50 48 h [9]: 155 ppm
- RR (resistance ratio) [9]: 6.99
- Slope [9]: 2.86

SMILES: N#Cc1c(Cl)c(Cl)c(Cl)c(C#N)c1Cl [Chlorothalonil, chlorothalonil]
- IC50 [1, 12]: > 10000 nM
- IC50 [2, 13]: > 10000 nM

SMILES: Cc1cc(C2CC2)nc(Nc2ccccc2)n1 [Cyprodinil]
- IC50 [1, 12]: > 10000 nM
- IC50 [2, 13]: > 10000 nM

SMILES: CC1COC(Cn2cncn2)(c2ccc(Oc3ccc(Cl)cc3)cc2Cl)O1 (centres unmarked) [Difenoconazole, difenoconazole]
- IC50 [1, 12]: 33 nM
- IC50 ([1]; IC50 CYP9Q2, lowest IC50 value): ~30 nM
- Hill slope CYP9Q2 ([1]; BOMFC probe): −0.81
- IC50 [2, 13]: 32 nM
- IC50 ([2]; IC50 CYP9Q3, lowest IC50 value): ~30 nM
- Hill slope CYP9Q3 ([2]; BOMFC probe): −1.02

SMILES: N#CC(CCc1ccc(Cl)cc1)(Cn1cncn1)c1ccccc1 (centres unmarked) [Fenbuconazole, fenbuconazole]
- IC50 [1, 12]: 41 nM
- Hill slope CYP9Q2 ([1]; BOMFC probe): −0.67
- IC50 [2, 13]: 58 nM
- Hill slope CYP9Q3 ([2]; BOMFC probe): −0.86

SMILES: Cc1cc(C(F)(C(F)(F)F)C(F)(F)F)ccc1NC(=O)c1cccc(I)c1C(=O)NC(C)(C)CS(C)(=O)=O [Flubendiamide, flubendiamide]
- LD50 48 h [3]: 147 ppm
- IC50 [4]: > 100000 nM
- inhibition of CYP6AQ1-mediated BOMFC metabolism [4]: did not show any obvious interaction
- IC50 [1, 14]: > 100000 nM
- interaction with BOMFC metabolism by CYP9Q2 [1, 16]: did not show any obvious interaction
- mortality at 48 h ([5]; 100 μg/bee, FLB doses of 100 μg/bee, acute contact): < 5%
- effect of propiconazole pretreatment on acute contact toxicity [6]: not influenced
- LD50 48 h [8]: 253 ppm
- RR (resistance ratio) [8]: 1.73
- Slope [8]: 4.62
- IC50 [2, 15]: > 100000 nM
- interaction with BOMFC metabolism by CYP9Q3 [2, 16]: did not show any obvious interaction
- LD50 48 h [9]: 179 ppm
- RR (resistance ratio) [9]: 1.23
- Slope [9]: 6.97

SMILES: CC(C)NC(=O)N1CC(=O)N(c2cc(Cl)cc(Cl)c2)C1=O [Iprodione, iprodione]
- IC50 [1, 12]: > 10000 nM
- IC50 [2, 13]: > 10000 nM

SMILES: CC1(C)CCC(Cc2ccc(Cl)cc2)C1(O)Cn1cncn1 (centres unmarked) [Metconazole, metconazole]
- IC50 [1, 12]: 33 nM
- Hill slope CYP9Q2 ([1]; BOMFC probe): −0.6
- IC50 [2, 13]: 57 nM
- Hill slope CYP9Q3 ([2]; BOMFC probe): −1.03

SMILES: CCCC1COC(Cn2cncn2)(c2ccc(Cl)cc2Cl)O1 (centres unmarked) [Propiconazole, propiconazole]
- Hill slope CYP9Q2 [10]: −0.88
- IC50 ([10]; read-out: IC50 CYP9Q2): 151 nM
- effect on control bees ([6]; propiconazole only, 10 μg/bee, test period 48 h): remained unaffected
- Hill slope CYP9Q3 [11]: −1.10
- IC50 ([11]; read-out: IC50 CYP9Q3): 72 nM

SMILES: COC(=O)N(OC)c1ccccc1COc1ccn(-c2ccc(Cl)cc2)n1 [Pyraclostrobin, pyraclostrobin]
- IC50 [1, 12]: > 10000 nM
- IC50 [2, 13]: 7840 nM
- Hill slope CYP9Q3 ([2]; BOMFC probe): −0.56
